Screens from PubChem BioAssay.
TRPC4 PAM = TRPC4 (mouse) allosteric potentiation. Q9QUQ5. HEK293 TRPC4beta/mu-opioid, DAMGO EC20, Fluo-4 Ca2+ flux; stronger effect = higher value. B-score at 10 µM. 310,000 tested, 0.42% active;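 active = B-score of calcium response area above 5 SD of library B-scores, with initial fluorescence ratio within 5 SD of library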
TRPC4 act = opens the mouse TRPC4 cation channel. Q9QUQ5. B-score at 10 µM. HEK293 TRPC4beta/mu-opioid, Fluo4 calcium fluorescence; stronger effect = higher value. 310,000 tested, 0.49% active;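 active = B-score above 5 SD of library B-scores, and initial fluorescence ratio not above library mean plus 5 SD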;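 also: positive B-score marks a calcium rise read as TRPC4 activation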
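Material: HEK293 stable line with TRPC4beta plus mu-opioid receptor; technique: Fluo4 calcium-sensitive dye fluorescence, kinetic, 1 Hz baseline; timing: Fluo4 dye loading 45 min at room temperature, 110 s recording; controls: assay buffer as low control, maximal DAMGO as high control; read-out: integrated baseline-normalised fluorescence ratio, converted to per-well B score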
TRPC4 block = TRPC4 (mouse) channel inhibition | HEK293 TRPC4beta/mu-opioid, DAMGO-evoked Fluo4 calcium flux; stronger effect = lower value | B-score at 10 µM | 300,000 tested, 0.39% active;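 active = B-score over 3 SD under the library average, no early fluorescence shift, positive overall ratio signal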
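Assay system: HEK293 cells with stable TRPC4beta plus mu-opioid receptor expression. Dosing: single dose. Measured by: Fluo4 Ca2+ flux fluorescence. Also added: DAMGO in two steps, submaximal then maximal. Read-out: B score from integrated Fluo4 fluorescence ratio.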
TRPC6 inh = mouse TRPC6 channel inhibition; Q61143; HEK293-TRPC6, membrane potential dye, ACh-evoked depolarization; stronger effect = lower value; B-score at 10 µM; 310,000 tested, 1.1% active;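 active = B-score under library mean minus 3 SD, initial fluorescence not abnormally high, positive integrated signal ratio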;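 also: B-score derived from integrated fluorescence ratio over the kinetic read; more negative B-score means stronger inhibition of depolarization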
Target sequence (Q61143 whole entry, looked up): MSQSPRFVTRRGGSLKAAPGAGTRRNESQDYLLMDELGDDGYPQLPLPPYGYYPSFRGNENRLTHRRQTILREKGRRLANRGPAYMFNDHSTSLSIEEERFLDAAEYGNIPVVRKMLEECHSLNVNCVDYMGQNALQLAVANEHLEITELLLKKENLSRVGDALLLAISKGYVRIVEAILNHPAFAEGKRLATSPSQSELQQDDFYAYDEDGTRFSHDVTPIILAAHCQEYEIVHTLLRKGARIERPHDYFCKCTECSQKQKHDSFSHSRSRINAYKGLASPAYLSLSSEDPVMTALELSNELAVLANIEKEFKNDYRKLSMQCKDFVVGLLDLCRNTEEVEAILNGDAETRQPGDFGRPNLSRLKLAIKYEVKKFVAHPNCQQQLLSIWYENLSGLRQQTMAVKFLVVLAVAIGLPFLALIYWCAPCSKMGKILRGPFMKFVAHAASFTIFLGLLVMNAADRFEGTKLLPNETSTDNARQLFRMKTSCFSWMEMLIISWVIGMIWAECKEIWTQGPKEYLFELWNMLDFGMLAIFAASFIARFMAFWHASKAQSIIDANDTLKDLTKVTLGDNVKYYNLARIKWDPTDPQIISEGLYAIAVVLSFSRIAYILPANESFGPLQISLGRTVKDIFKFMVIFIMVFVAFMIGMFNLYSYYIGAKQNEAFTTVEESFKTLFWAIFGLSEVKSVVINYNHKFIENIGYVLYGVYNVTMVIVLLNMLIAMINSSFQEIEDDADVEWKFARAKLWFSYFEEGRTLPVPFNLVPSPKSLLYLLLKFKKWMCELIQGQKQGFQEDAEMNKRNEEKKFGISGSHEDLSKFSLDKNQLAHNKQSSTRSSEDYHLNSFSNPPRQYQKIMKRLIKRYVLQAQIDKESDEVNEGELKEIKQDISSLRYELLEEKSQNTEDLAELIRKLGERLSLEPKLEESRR
TRPC6 act = mouse TRPC6 channel activation; Q61143; HEK293-TRPC6 membrane potential dye fluorescence; stronger effect = higher value; B-score at 10 µM; 310,000 tested, 0.13% active; AID 2550;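 active = B-score of the integrated fluorescence ratio above library mean plus 3 SD, and starting fluorescence ratio within library mean plus 5 SD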;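 also: higher score means more depolarization so channel activation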
Numbers stand for hits; n = inactive; x = no result shown. The list is not random: actives were taken first. Their share in the collection is about 2.3%.

SMILES	TRPC4 PAM	TRPC4 act	TRPC4 block	TRPC6 inh	TRPC6 act
Cc1cc(NS(=O)(=O)c2ccc(Nc3nc(-c4sc(NC(=O)c5ccccc5)nc4C)cs3)cc2)no1	n	n	n	n	n
CCCCn1c(N)c(N(CCC(C)C)C(=O)C2CSC3(C)CCC(=O)N23)c(=O)[nH]c1=O (stereo unspecified)	n	n	n	n	n
COc1ccc(CCNC(=O)C2CCN(C(=O)c3ccc(C(C)(C)C)cc3)CC2)cc1	17	n	n	n	n
Cc1cc(C)n2nc(CC(=O)NCc3ccc(F)cc3)nc2n1	n	n	n	n	n
CCOC(=O)N1CCN(S(=O)(=O)c2ccc(C(=O)NNc3nc4c(C)cc(C)cc4s3)cc2)CC1	10	n	n	n	n
CCOc1ccc(C(C(=O)NCC2CCCO2)N(Cc2cccnc2)C(=O)c2snc(C(N)=O)c2N)cc1 (stereo unspecified)	n	n	-6	n	n
Cc1cc(=O)n(C)c(=O)n1CCCCOc1ccc([N+](=O)[O-])cc1	n	n	n	n	n
Cc1ccc(S(=O)(=O)N2CCN(c3cc4c(cc3[N+](=O)[O-])n(C)c(=O)n4C)CC2)cc1	15	n	n	n	n
CN(Cc1ccco1)C(=O)Cn1ncc2c([nH]c3ccccc32)c1=O	20	n	n	n	n
COc1ccc(C(CCN2CCCC(C)C2)c2c(OC)cc(OC)c3c(-c4ccccc4)cc(=O)oc23)cc1 (stereo unspecified)	n	n	n	n	n
CCOc1cc(C(=O)N/N=C/c2ccoc2)cc(OCC)c1OCC	n	n	n	n	n
NC(=O)C(c1ccc(Cl)cc1Cl)c1ncc(C(F)(F)F)cc1Cl (stereo unspecified)	14	n	n	n	n
O=C(c1cccc(S(=O)(=O)N2CCCC2)c1)N1CCN(c2ccccc2)CC1	n	n	x	n	n
FC(F)(F)c1ccnc(N2CCN(Cc3cnc(-c4ccccc4)[nH]3)CC2)c1	n	n	-7	n	n
CCCOc1cc(C)c(S(=O)(=O)n2ccc(C)n2)cc1C	13	n	n	n	n
CCN(CCCNS(=O)(=O)c1cc(-c2cc(C)no2)ccc1C)Cc1ccccc1	n	175	n	n	n
Cc1nc2c(c(=O)c3ccccc3n2C)c(=O)n1C1CCCCCC1	n	n	n	n	n
CCOc1ccc2nc(SCC(=O)Nc3ccc4c(c3)OCO4)sc2c1	n	n	n	n	n
CCOC(=O)C1(Cc2ccccc2)CCN(Cc2cccn2-c2nccs2)CC1	n	46	n	n	n
COc1ccc(SC[C@H](Cc2ccccc2)N2CCN(C)CCC2=O)cc1	n	n	-8	n	n
CC(C)NCC(O)COCCOc1ccc(C(C)(C)C)cc1 (stereo unspecified)	n	n	-5	n	n
O=c1c(Cl)c(N2CCN(c3ccc(F)cc3)CC2)cnn1C12CC3CC(CC(C3)C1)C2	10	n	n	n	n
Cc1sc2ncnc(NCC(c3ccco3)N3CCCC3)c2c1C (stereo unspecified)	n	163	n	n	n
CCOC(=O)c1c(NC(=O)CSc2nnnn2-c2ccccc2)sc2c1CCC(C)C2 (stereo unspecified)	n	n	n	n	n
Cn1c(=O)n(C)c2cc([N+](=O)[O-])c(N3CCN(S(=O)(=O)c4ccc5ccccc5c4)CC3)cc21	n	n	n	n	n
SMILES	TRPC4 PAM	TRPC4 act	TRPC4 block	TRPC6 inh	TRPC6 act
Cc1cc(OCCCCCNCCO)cc(C)c1Cl	n	n	n	n	n
Cc1ccccc1OCC(=O)Nc1cc(S(=O)(=O)N2CCCCC2)ccc1N1CCN(C)CC1	n	84	n	n	n
Cc1[nH]c2ccc(Br)cc2c(=O)c1CN1CCOCC1	12	n	n	n	n
COCCCN(Cc1ccco1)C(=O)Cn1ncc2c([nH]c3ccccc32)c1=O	n	n	n	n	n
CC1Cc2ccccc2N1C(=O)CSc1nc2c(c(=O)n(C)c(=O)n2C)n1Cc1ccc(F)cc1 (stereo unspecified)	49	n	n	n	n
CN(C(=O)COC(=O)c1c[nH]c(=O)[nH]c1=O)C1CCCCC1	n	n	n	n	n
CN1C(=O)CSC1=NC12CC3CC(CC(C3)C1)C2	n	n	-6	n	n
O=C(NCCCNCCCNC(=O)c1ccc(/C=N/O)nc1)c1ccc(/C=N/O)nc1	n	n	n	n	n
COc1cc(C2NCCc3c2[nH]c2ccccc32)ccc1OC(C)C (stereo unspecified)	n	n	n	-6.09	n
CC(/C=C/c1ccccc1)=N\NC(=O)c1cc(C)nc2ccccc12	n	n	n	n	n
COc1ccc(-c2cc(C(=O)Nc3ccccc3F)on2)cc1	n	n	n	n	n
CCC1=NN(C(=O)c2ccc(Cl)cc2)C(O)(c2ccc(C)cc2)C1 (stereo unspecified)	n	n	n	n	n
CCc1cc(OCCN(C)C)ccc1Cl	26	100	n	n	n
CCN(CC)CCCn1c2c(c(SCC(=O)Nc3cccc4ccccc34)nc1=O)CCC2	n	n	n	n	n
CCCCn1c(NC(=O)C2CCCCC2)nc2ccccc21	13	n	n	n	n
N#CCOC(=O)C1c2ccccc2Oc2ccccc21	n	n	n	n	n
CCN(CC)CCCNC(=S)N1CCN(c2nc3ccccc3n2CC)CC1	15	n	n	n	n
COc1ccc(NC(=O)CSc2nc(C3CC3)nc3ccccc23)cc1	n	n	n	n	n
CNC(=O)COc1ccc2oc3c(c2c1)CCCC3	n	n	-6	n	n
c1ccc(-c2cn(-c3ccccc3)c3ncnc(N4CCCCC4)c23)cc1	n	n	n	n	n
CCOC(=O)Cn1c(=O)oc2cc(S(=O)(=O)N3CCC(N4CCCCC4)CC3)ccc21	11	n	n	n	n
CCOC(=O)C1(Cc2ccccc2)CCN(Cc2cccc3nccnc23)CC1	n	n	n	n	n
CCCOc1ccc(NC(=O)CC2C(=O)N(CC)C(=S)N2CCNC(C)=O)cc1 (stereo unspecified)	n	n	n	n	n
COC(=O)Cn1c(=NC(=O)c2nc3ccccc3s2)sc2cc(S(N)(=O)=O)ccc21	n	n	n	n	n
CCOc1ccc(NC(=O)c2c[nH]n3c(=O)cc(C4CCN(C(=O)OC(C)(C)C)CC4)nc23)cc1	n	n	-7	n	n
CSc1nc(N2CCOCC2)c2c3c(sc2n1)CCCC3	n	n	-6	n	n
COCC(C)NC(C(=O)Nc1ccc(Cl)c([N+](=O)[O-])c1)c1ccccc1 (stereo unspecified)	n	n	-7	n	n
O=C(Cc1cccs1)Nc1nc(-c2ccc(F)cc2F)cs1	85	n	n	n	n
O=C1/C(=C/c2ccco2)SC(=S)N1C1CCS(=O)(=O)C1 (stereo unspecified)	n	n	n	n	n
